From ChEMBL document CHEMBL1128605, “(1S,2S)-1-(4-hydroxyphenyl)-2-(4-hydroxy-4-phenylpiperidino)-1-propanol: a potent new neuroprotectant which blocks N-methyl-D-aspartate responses” (J Med Chem, 1995)
Activity calls are given as the source filed them. No cut-off for these calls is given here.

Tests used:
Glutamate NMDA receptor = assay: In vitro inhibition of glutamate induced neuronal death in primary cultures of rat hippocampal neurons.; format: functional, tissue-based, Hippocampus
[1] = molecular target: T1, Adrenergic receptor alpha-1 (Rattus norvegicus, UniProt P15823+P23944+P43140); assay: In vitro binding affinity against Alpha-1 adrenergic receptor using [3H]prazosin as radioligand; format: protein assay
T1 sequence (P15823 whole entry): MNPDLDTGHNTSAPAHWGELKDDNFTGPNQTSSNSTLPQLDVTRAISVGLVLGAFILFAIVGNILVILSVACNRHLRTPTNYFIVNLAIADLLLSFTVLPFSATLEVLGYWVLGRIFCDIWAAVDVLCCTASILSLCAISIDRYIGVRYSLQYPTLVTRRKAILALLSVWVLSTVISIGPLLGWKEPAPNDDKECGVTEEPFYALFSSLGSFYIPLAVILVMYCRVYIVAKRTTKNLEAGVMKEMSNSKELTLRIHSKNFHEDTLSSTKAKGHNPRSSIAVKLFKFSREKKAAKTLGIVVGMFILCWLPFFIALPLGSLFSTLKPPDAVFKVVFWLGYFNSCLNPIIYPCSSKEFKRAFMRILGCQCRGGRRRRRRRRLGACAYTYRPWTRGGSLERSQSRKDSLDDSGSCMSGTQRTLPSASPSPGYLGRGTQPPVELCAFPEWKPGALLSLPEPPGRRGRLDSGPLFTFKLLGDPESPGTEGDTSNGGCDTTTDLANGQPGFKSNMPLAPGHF
T1 sequence (P23944 whole entry): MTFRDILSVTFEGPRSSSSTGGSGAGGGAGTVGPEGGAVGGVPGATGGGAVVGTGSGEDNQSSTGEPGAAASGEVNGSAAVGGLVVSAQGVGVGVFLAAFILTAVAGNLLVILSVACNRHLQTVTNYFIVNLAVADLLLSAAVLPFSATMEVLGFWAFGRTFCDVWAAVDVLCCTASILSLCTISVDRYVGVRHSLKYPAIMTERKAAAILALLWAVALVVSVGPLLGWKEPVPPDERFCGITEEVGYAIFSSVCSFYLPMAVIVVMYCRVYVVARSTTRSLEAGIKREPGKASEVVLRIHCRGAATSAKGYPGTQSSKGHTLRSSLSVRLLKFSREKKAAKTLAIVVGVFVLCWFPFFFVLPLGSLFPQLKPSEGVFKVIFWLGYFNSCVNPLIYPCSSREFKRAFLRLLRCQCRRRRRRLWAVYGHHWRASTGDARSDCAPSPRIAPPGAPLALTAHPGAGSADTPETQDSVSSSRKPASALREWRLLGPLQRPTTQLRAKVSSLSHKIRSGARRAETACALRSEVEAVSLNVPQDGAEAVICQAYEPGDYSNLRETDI
T1 sequence (P43140 whole entry): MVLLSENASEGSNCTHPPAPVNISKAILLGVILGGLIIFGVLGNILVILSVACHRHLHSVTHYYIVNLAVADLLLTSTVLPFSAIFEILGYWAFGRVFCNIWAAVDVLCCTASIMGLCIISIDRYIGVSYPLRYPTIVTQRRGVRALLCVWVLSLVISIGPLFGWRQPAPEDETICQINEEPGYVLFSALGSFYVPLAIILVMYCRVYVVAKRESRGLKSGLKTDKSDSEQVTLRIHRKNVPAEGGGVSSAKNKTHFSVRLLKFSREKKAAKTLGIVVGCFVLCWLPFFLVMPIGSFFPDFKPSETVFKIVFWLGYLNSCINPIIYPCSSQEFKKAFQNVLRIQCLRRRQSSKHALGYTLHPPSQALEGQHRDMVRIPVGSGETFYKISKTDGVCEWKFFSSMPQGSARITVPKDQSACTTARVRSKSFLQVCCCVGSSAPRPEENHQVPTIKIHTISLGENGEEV

Rattus norvegicus [2] = organism: Rattus norvegicus; assay: Selectivity between protection against glutamate-induced neuronal damage and alpha 1 adrenergic affinity
How it was run: (§1)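 Selectivity index: ratio of α1 adrenergic affinity ([3H]prazosin binding IC50) to neuroprotection IC50 (inhibition of glutamate-induced death of primary rat hippocampal neurons).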

Rattus norvegicus [3] = organism: Rattus norvegicus; assay: Selectivity between protection against glutamate-induced neuronal damage and alpha 1 adrenergic affinity; Not significant; how it was run: as §1
Rattus norvegicus [4] = assay: In vivo inhibition of haloperidol-induced catalepsy in rat following s.c. administration.; format: functional; conditions: sc
[5] = In vivo inhibition of NMDA-stimulated fos induction in mouse following i.p. administration.; format: functional; conditions: ip
How it was run: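 Male CF-1 mice (20–25 g), 12 h light/dark, 22 °C. Compound in 50% poly(ethylene glycol) given ip 30 min before NMDA 75 mg/kg ip (subseizure dose). After 1 h: pentobarbital, paraformaldehyde perfusion, two 50 μm hippocampal coronal sections per brain. Sheep anti-Fos (1:1500) immunostaining by avidin–biotin method, glucose oxidase substrate. ED50 calculated against vehicle-only and NMDA-only sections.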

SMILES | IC50 (Glutamate NMDA receptor) | IC50 [1] | Selectivity ratio (Rattus norvegicus [2]) | Selectivity ratio (Rattus norvegicus [3]) | ED50 (Rattus norvegicus [4]) | ED50 [5]
C[C@@H]([C@@H](O)c1ccc(O)cc1)N1CCC(O)(c2ccc(F)cc2)CC1 | 0.004 µM | 2.7 µM | 675 | – | – | –
C[C@@H]([C@@H](O)c1ccc(O)cc1)N1CCN(C(=O)c2ccccc2)CC1 | > 10 µM | > 10 µM | – | inactive | – | –
C[C@@H]([C@@H](O)c1ccc(F)cc1)N1CCC(O)(c2ccccc2)CC1 | > 1 µM | 6.9 µM | – | inactive | – | –
C[C@@H]([C@@H](O)c1ccc(O)cc1)N1CCC(O)(CCc2ccccc2)CC1 | 0.0013 µM | 0.137 µM | 105 | – | – | –
CCC[C@@H]([C@@H](O)c1ccc(O)cc1)N1CCC(O)(Cc2ccccc2)CC1 | – | > 10 µM | 7.7 | – | – | –
COC1(Cc2ccccc2)CCN([C@@H](C)[C@@H](O)c2ccc(O)cc2)CC1 | > 10 µM | – | – | inactive | – | –
C[C@@H]([C@@H](O)c1ccc(Cl)cc1)N1CCC(O)(c2ccccc2)CC1 | > 1 µM | 3.133 µM | – | inactive | – | –
CC[C@@H]([C@@H](O)c1ccc(O)cc1)N1CCC(O)(Cc2ccccc2)CC1 | 0.068 µM | > 10 µM | > 147 | – | – | –
C[C@@H]([C@@H](O)c1ccc(O)cc1)N1CCC(O)(CCCCc2ccccc2)CC1 | 1 µM | 2.3 µM | 2.3 | – | – | –
C[C@@H]([C@@H](O)c1ccc(O)cc1)N1CCN(Cc2ccccc2)CC1 | – | – | – | inactive | – | –
Oc1ccc(C(O)CN2CCC(O)(Cc3ccccc3)CC2)cc1 (stereo not given) | 0.063 µM | > 10 µM | > 158 | – | – | –
C[C@@H]([C@@H](O)c1ccc(O)cc1)N1CCC(O)(c2ccccc2)CC1 (stereo in doubt; 10) [TRAXOPRODIL] | – | 5.7 µM | – | – | – | –
C[C@@H]([C@@H](O)c1ccc(O)cc1)N1CCC(O)(CCCc2ccccc2)CC1 | 0.0157 µM | 2.35 µM | 150 | – | – | –
C[C@@H]([C@@H](O)c1ccc(O)cc1)N1CCC(O)(c2ccccc2)CC1 (stereo in doubt) [TRAXOPRODIL] | – | 19.52 µM | – | – | 0.4 mg/kg | 1 mg/kg
Cc1ccc(C2(O)CCN([C@@H](C)[C@@H](O)c3ccc(O)cc3)CC2)cc1 | 0.0027 µM | 2.166 µM | 1080 | – | – | –
C[C@H]([C@H](O)c1ccc(O)cc1)N1CCC(O)(c2ccccc2)CC1 | – | 8.45 µM | – | – | 0.5 mg/kg | 5 mg/kg
C[C@@H]([C@@H](O)c1ccc(O)cc1)N1CCC(O)(c2ccc(Cl)cc2)CC1 | 0.002 µM | 1.48 µM | 740 | – | – | –
C[C@@H]([C@@H](O)c1ccccc1)N1CCC(O)(c2ccccc2)CC1 | > 1 µM | > 10 µM | – | inactive | – | –
C[C@@H]([C@@H](O)c1ccc(O)cc1)N1CCC(O)(Cc2ccccc2)CC1 | – | > 10 µM | > 172 | – | – | –
